Series [1] deals with Mitogen-activated protein kinase 7 (Homo sapiens) (UniProt Q13164). Put plainly: Binding affinity to wild-type human partial length ERK5 (M1 to A409 residues) expressed in bacterial expression system assessed as remaining unbound target protein level at 1000 nM by Kinomescan method relative to control.
For series [2], the target named is Ribosomal protein S6 kinase alpha-2 (Homo sapiens) (UniProt Q15349). Put plainly: Binding affinity to wild-type human partial length N-terminal RSK3 kinase domain 1 (M1 to Q385 residues) expressed in bacterial expression system assessed as remaining unbound target protein level at 1000 nM by Kinomescan method relative to control.
The target of series [3] is Ephrin type-B receptor 2 (Homo sapiens) (UniProt P29323). The series is described as follows: Binding affinity to wild-type human partial length EPHB2 (I597 to L902 residues) expressed in bacterial expression system assessed as remaining unbound target protein level at 1000 nM by Kinomescan method relative to control.
In series [4] the target is Aurora kinase A (Homo sapiens) (UniProt O14965). Put plainly: Binding affinity to wild-type human partial length AURKA (E122 to K401 residues) expressed in mammalian expression system assessed as remaining unbound target protein level at 1000 nM by Kinomescan method relative to control. Put shortly:
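Profiled in a KINOMEscan binding panel with the inhibitor at a single concentration of 1 μM. Binding to each kinase was read out as percent of control, relative to a DMSO control. Strong binders were defined as those with a percent control value below 1.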

The test system of the next series is MV4-11. Put plainly: Induction of apoptosis in human MV4-11 cells assessed as decrease in c-MYC level after 2 hrs by immunoblotting analysis. It counts as functional, cell-based. (In general: A western blot detects proteins with antibodies after separation by electrophoresis.)
The target of series [5] is Serine/threonine-protein kinase Sgk1 (Homo sapiens) (UniProt O00141). The series is described as follows: Binding affinity to wild-type human partial length SGK (I60 to L431 residues) expressed in mammalian expression system assessed as remaining unbound target protein level at 1000 nM by Kinomescan method relative to control.
A short description of series [6]: Clearance in mouse at 3 mg/kg, iv by LC-MS/MS analysis. It counts as ADME, organism-based. The following applies: in vivo.
The subject of series [7] is Proto-oncogene tyrosine-protein kinase receptor Ret (Homo sapiens), P07949 [V804L]. Put plainly: Binding affinity to human partial length RET V804L mutant (E713 to D1014 residues) expressed in bacterial expression system assessed as remaining unbound target protein level at 1000 nM by Kinomescan method relative to control. Put shortly:
(§1)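 KINOMEscan competition-binding profiling across the panel of 468 kinases and mutants, with inhibitor tested at 1 μM. Binding is expressed as percent of control, with DMSO as the reference control.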

Series [8] concerns the target Inhibitor of nuclear factor kappa-B kinase subunit beta (Homo sapiens) (UniProt O14920). The series is described as follows: Binding affinity to wild-type human full length IKK-beta (M1 to S756 residues) expressed in mammalian expression system assessed as remaining unbound target protein level at 1000 nM by Kinomescan method relative to control. Put shortly:
(§2)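 Single-point competition binding screen across a panel of 468 kinases and mutants, with the inhibitor at 1 μM. Binding is read out as percent of a DMSO control, and targets below 1 percent control were classed as strong binders.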

Series [9] deals with Protein-tyrosine kinase 6 (Homo sapiens) (UniProt Q13882). The series is described as follows: Binding affinity to wild-type human partial length BRK (L166 to T451 residues) expressed in bacterial expression system assessed as remaining unbound target protein level at 1000 nM by Kinomescan method relative to control. The method in brief: (§3)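 KINOMEscan competition binding profile across a panel of 468 kinases and mutants, with the inhibitor tested at a single concentration of 1 μM. Binding is reported as percent of control, meaning signal relative to a DMSO control.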

Series [10] has as its target Mitogen-activated protein kinase kinase kinase 4 (Homo sapiens) (UniProt Q9Y6R4). Put plainly: Binding affinity to wild-type human partial length MAP3K4 (G1319 to E1608 residues) expressed in bacterial expression system assessed as remaining unbound target protein level at 1000 nM by Kinomescan method relative to control.
In series [11] the target is Tyrosine-protein kinase JAK2 (Homo sapiens) (UniProt O60674). Put plainly: Binding affinity to wild-type human partial length JAK2 JH1 catalytic domain (A829 to G1132 residues) expressed in mammalian expression system assessed as remaining unbound target protein level at 1000 nM by Kinomescan method relative to control.
Series [12] addresses Phosphatidylinositol 3-kinase catalytic subunit type 3 (Homo sapiens) (UniProt Q8NEB9). The series is described as follows: Binding affinity to wild-type human partial length VPS34 (S282 to H879 residues) expressed in mammalian expression system assessed as remaining unbound target protein level at 1000 nM by Kinomescan method relative to control.
The nature of series [13]: MRT (0 to infinity) in mouse at 3 mg/kg, iv by LC-MS/MS analysis. It counts as ADME, organism-based. The note with it: in vivo.
Series [14] concerns Tyrosine-protein kinase ABL1 (Homo sapiens), P00519 [F317I]. Put plainly: Binding affinity to human non-phosphorylated ABL1 F317I mutant (S229 to K512 residues) expressed in mammalian expression system assessed as remaining unbound target protein level at 1000 nM by Kinomescan method relative to control. Put shortly: as §1
The target of series [15] is Cyclin-dependent kinase 9 (Homo sapiens, UniProt P50750). The series is described as follows: Inhibition of CDK9 in human MV4-11 cells assessed as decrease in phosphorylation at Thr 186 residues up to 3 uM after 2 hrs by immunoblotting analysis. Format: cell-based.
Series [16] addresses Glycogen synthase kinase-3 beta (Homo sapiens) (UniProt P49841). Put plainly: Binding affinity to wild-type human full length GSK3B (M1 to T433 residues) expressed in mammalian expression system assessed as remaining unbound target protein level at 1000 nM by Kinomescan method relative to control. The method in brief: as §2
Series [17] has as its target Non-receptor tyrosine-protein kinase TYK2 (Homo sapiens) (UniProt P29597). The series is described as follows: Binding affinity to wild-type human partial length TYK2 JH2 pseudokinase domain (G556 to D888 residues) expressed in mammalian expression system assessed as remaining unbound target protein level at 1000 nM by Kinomescan method relative to control.
Series [18] addresses Inhibitor of nuclear factor kappa-B kinase subunit epsilon (Homo sapiens) (UniProt Q14164). The series is described as follows: Binding affinity to wild-type human full length IKK-epsilon (M1 to V716 residues) expressed in mammalian expression system assessed as remaining unbound target protein level at 1000 nM by Kinomescan method relative to control. The method in brief:
as §3

In series [19] the test system is Receptor-type tyrosine-protein kinase FLT3 (Homo sapiens), P36888 [N841I]. Put plainly: Binding affinity to human partial length FLT3 N841I mutant (V592 to Y969 residues) expressed in bacterial expression system assessed as remaining unbound target protein level at 1000 nM by Kinomescan method relative to control. Put shortly: as §1
Series [20] relates to Mitogen-activated protein kinase kinase kinase 12 (DLK). The series is described as follows: Binding affinity to wild-type human full length DLK (M1 to P859 residues) expressed in mammalian expression system assessed as remaining unbound target protein level at 1000 nM by Kinomescan method relative to control.
Series [21] addresses Tyrosine-protein kinase FRK (Homo sapiens) (UniProt P42685). The series is described as follows: Binding affinity to wild-type human partial length FRK (A215 to F503 residues) expressed in bacterial expression system assessed as remaining unbound target protein level at 1000 nM by Kinomescan method relative to control.

Calls of active or inactive are those of the source.

Chain of Tyrosine-protein kinase JAK2 (Homo sapiens) (O60674 whole entry, the tested form may be a part): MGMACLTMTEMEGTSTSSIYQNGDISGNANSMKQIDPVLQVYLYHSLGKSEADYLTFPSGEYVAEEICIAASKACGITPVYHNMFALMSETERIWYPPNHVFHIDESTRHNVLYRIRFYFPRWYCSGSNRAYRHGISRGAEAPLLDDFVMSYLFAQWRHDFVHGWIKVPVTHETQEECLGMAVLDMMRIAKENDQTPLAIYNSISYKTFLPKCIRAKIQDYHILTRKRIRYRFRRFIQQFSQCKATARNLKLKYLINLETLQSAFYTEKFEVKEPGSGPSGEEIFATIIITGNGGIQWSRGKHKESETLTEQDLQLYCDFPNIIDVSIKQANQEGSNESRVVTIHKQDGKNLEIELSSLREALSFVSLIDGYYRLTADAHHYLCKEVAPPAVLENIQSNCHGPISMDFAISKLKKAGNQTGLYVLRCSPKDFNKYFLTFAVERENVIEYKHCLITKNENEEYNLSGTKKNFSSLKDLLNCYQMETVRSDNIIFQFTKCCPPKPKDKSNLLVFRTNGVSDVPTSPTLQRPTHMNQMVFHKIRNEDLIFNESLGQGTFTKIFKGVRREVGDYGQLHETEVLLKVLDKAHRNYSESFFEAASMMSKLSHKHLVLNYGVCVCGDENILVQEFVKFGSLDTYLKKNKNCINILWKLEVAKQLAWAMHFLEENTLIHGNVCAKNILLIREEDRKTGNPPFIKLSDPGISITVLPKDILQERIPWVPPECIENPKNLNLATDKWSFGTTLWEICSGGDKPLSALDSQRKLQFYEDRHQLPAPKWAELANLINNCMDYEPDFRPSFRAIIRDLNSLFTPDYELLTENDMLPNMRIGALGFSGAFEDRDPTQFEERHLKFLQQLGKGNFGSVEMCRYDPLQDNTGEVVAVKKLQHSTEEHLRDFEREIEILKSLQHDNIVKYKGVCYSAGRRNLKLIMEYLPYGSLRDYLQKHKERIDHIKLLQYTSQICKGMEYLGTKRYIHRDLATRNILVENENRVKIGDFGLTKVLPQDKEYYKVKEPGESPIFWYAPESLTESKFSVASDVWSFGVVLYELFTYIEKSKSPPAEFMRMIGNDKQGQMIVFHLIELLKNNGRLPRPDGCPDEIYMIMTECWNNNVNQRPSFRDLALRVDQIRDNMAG
Chain of Proto-oncogene tyrosine-protein kinase receptor Ret (Homo sapiens), P07949 [V804L] (P07949 whole entry V804L, the tested form may be a part): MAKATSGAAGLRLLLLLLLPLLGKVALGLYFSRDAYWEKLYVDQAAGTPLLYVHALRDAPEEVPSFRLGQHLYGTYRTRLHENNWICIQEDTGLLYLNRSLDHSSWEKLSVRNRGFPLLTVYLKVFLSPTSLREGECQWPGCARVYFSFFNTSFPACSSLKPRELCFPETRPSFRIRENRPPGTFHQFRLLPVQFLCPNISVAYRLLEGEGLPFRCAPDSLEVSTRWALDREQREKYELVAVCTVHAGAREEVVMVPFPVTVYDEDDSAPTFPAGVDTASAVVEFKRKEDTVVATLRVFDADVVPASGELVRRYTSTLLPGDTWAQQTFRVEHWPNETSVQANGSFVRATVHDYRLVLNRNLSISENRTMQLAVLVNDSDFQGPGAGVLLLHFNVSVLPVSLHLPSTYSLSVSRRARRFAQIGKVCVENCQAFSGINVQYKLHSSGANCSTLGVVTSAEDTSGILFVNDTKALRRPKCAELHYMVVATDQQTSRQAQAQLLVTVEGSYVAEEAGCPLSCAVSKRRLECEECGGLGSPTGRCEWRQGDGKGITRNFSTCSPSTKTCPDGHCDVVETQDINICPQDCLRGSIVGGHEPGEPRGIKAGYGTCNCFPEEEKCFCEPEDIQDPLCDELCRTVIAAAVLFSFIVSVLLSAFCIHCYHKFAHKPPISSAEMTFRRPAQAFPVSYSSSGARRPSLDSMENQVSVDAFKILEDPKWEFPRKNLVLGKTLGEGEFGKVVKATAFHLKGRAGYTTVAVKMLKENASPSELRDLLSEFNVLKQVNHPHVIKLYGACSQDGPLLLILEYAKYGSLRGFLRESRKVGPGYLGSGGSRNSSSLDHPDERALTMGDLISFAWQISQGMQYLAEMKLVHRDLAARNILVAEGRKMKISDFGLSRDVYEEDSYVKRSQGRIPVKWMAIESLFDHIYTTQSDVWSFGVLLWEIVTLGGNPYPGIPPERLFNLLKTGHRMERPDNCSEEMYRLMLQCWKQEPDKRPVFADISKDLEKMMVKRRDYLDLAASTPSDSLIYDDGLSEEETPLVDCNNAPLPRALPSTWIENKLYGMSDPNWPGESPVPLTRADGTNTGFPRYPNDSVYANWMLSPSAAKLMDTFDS
Chain of Mitogen-activated protein kinase 7 (Homo sapiens) (Q13164 2-816 limits assumed): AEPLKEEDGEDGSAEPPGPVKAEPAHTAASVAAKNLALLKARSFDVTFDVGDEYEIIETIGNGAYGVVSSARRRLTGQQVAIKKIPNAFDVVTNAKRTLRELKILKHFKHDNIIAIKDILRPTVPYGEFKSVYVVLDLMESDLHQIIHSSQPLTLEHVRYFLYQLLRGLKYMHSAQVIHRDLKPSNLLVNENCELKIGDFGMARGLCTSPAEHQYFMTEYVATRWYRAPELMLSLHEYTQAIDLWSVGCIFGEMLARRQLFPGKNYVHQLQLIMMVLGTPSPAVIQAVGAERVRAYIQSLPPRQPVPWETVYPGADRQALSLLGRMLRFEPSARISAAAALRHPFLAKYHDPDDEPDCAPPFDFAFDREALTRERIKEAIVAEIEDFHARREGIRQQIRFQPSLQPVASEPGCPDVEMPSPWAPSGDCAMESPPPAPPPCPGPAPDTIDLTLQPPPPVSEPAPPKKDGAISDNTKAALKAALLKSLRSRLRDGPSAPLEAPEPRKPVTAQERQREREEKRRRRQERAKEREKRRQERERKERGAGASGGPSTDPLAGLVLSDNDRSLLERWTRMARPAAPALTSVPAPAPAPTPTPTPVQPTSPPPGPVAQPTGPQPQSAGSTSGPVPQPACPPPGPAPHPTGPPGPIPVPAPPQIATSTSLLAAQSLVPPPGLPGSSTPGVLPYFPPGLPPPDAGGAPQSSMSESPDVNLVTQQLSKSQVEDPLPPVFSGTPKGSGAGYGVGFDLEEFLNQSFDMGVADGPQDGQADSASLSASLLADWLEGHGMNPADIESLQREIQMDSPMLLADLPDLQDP
Chain of Ephrin type-B receptor 2 (Homo sapiens) (P29323 whole entry, the tested form may be a part): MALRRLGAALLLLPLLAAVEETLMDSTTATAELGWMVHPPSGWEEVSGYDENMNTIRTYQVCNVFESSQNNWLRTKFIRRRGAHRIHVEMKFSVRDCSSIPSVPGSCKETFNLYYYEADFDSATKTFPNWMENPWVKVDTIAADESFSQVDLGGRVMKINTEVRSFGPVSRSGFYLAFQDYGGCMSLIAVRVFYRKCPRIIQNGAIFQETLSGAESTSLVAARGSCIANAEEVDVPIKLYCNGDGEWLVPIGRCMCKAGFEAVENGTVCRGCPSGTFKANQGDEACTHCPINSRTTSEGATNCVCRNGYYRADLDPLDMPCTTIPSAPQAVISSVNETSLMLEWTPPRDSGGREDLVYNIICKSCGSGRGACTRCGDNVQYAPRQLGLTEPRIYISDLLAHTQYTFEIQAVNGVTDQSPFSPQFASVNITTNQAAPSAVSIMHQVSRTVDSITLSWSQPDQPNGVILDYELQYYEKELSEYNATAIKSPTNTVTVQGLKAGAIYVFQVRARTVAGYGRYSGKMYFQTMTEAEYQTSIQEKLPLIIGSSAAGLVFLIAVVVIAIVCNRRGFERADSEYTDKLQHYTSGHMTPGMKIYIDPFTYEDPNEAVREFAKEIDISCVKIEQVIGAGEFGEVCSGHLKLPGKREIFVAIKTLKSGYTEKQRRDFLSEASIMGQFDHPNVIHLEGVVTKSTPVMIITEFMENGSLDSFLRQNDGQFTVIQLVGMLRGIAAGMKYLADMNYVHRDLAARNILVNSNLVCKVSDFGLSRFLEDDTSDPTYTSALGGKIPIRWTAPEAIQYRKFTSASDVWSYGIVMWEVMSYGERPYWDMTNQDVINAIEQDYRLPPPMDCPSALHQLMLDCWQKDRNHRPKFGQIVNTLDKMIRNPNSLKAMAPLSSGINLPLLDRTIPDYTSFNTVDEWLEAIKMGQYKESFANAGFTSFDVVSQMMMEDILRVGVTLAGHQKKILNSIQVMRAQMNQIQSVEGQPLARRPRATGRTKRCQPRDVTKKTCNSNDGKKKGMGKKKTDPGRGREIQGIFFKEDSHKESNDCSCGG
Chain of Tyrosine-protein kinase FRK (Homo sapiens) (P42685 whole entry, the tested form may be a part): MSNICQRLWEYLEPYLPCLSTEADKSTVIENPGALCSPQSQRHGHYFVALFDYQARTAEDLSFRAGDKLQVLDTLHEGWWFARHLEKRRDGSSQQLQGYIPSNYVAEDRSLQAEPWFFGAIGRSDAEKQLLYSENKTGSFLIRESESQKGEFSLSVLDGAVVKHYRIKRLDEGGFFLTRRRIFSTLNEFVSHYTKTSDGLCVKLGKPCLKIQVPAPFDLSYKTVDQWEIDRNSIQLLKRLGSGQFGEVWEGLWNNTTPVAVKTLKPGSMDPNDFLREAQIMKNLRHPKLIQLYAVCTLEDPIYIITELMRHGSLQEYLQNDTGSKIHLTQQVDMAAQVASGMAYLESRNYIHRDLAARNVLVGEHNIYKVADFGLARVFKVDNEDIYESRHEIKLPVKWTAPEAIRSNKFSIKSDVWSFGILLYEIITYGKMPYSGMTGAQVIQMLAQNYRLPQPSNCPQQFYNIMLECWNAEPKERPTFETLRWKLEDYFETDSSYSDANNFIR
Chain of Glycogen synthase kinase-3 beta (Homo sapiens) (P49841 whole entry, looked up, the tested form may be a part): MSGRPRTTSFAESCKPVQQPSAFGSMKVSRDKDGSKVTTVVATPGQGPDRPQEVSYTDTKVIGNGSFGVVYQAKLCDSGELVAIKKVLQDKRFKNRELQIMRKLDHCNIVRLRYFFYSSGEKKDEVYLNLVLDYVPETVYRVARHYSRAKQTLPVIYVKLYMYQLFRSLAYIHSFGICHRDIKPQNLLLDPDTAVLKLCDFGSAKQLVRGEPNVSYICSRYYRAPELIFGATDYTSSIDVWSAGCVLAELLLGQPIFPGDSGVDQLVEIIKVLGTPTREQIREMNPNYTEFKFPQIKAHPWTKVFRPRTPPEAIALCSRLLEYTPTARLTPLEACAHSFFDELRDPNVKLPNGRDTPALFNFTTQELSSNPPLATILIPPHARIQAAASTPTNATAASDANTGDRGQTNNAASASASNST

As for `COCCN[C@H]1CC[C@H](Nc2cc(-c3csc(NCC4(C#N)CCOCC4)n3)c(Cl)cn2)CC1`, the Activity in [1] is 88%; in series [2] it was 90%; in series [3] it was 82%; in [4], 100%; with MV4-11, “Dose-dependent effect”; in series [5], 70%. In addition, the Activity in [7] was determined as 92%; in series [8], 90%; in [9], 95%; in series [10], 89%; in series [11], 85%; in series [12], 95%. Moreover, the Activity was 90% in [14]; 98% in [16]; 100% in series [17]; 99% in [18]; 83% in [19]; 100% in series [20]. For the same molecule, in [21], the Activity worked out at 96%. This molecule also had a clearance in [6] of 123 mL/min/kg. Besides, the MRT inf in series [13] was determined as 1.58 h. The inhibition result in series [15] is “inactive”.

Usually clearance stands for the rate of elimination divided by the concentration. In general, MRT inf refers to a mean duration of stay, worked out from the concentration-time curve.

The values above are taken from ChEMBL document CHEMBL4261600 (Eur J Med Chem, 2018).
